Measurements pooled from the literature.
Each line is one published result; the experiments were not run side by side.
LATS1: Serine/threonine-protein kinase LATS1 (LATS1, Homo sapiens, UniProt O95835)
CA1: Carbonic anhydrase 1 (CA1, Homo sapiens, UniProt P00915)
gag-pol reverse transcriptase: Gag-Pol polyprotein, reverse transcriptase (gag-pol, Human immunodeficiency virus 1, UniProt P03366)
SLC18A2: Synaptic vesicular amine transporter (SLC18A2, Homo sapiens, UniProt Q05940)
CA2: Carbonic anhydrase 2 (CA2, Homo sapiens, UniProt P00918)
CYP2C19: Cytochrome P450 2C19 (CYP2C19, Homo sapiens, UniProt P33261)
UGT1A4: UDP-glucuronosyltransferase 1A4 (UGT1A4, Homo sapiens, UniProt P22310)
ACKR3: Atypical chemokine receptor 3 (ACKR3, Homo sapiens, UniProt P25106)

target | assay | system | conditions | IC50 | Compound
LATS1 | target engagement in cells, BRET | – | – | 0.518 µM | C[C@@H]1CNC[C@H](C)[C@@]1(O)c1ccc(-c2ccnc3[nH]cc(F)c23)cc1
CA1 | enzyme activity, inhibitor, absorbance | – | pH 7.4 | 12.4 µM | O=c1[nH]c(=O)n([C@H]2C[C@H](O)[C@@H](CO)O2)cc1/C=C/Br
Sodium channel protein type 2 subunit alpha (SCN2A, Homo sapiens, UniProt Q99250) | ion current, inhibitor, patch clamp | – | – | 1.61 µM | CC(C)=CCC/C(C)=C/CC/C(C)=C/Cc1c(O)cc(C)c(C(=O)O)c1O
gag-pol reverse transcriptase | enzyme activity, inhibitor | – | – | > 100 µM | CCOC(=O)c1c(NCCCCN)c2c([nH]c1=O)CCC2
LATS1 | enzyme activity, inhibitor, radiometric | – | – | 0.0059 µM | Cc1cc(-c2ccnc3[nH]cc(F)c23)cc(F)c1[C@@]1(O)[C@H](C)CN(C2COC2)C[C@@H]1C
SLC18A2 | transporter uptake, inhibitor | – | – | 5.7 µM | O=C(O[C@H]1CN2CCC1CC2)N1CCc2ccccc2[C@@H]1c1ccccc1
LATS1 | enzyme activity, inhibitor, radiometric | – | – | 0.017 µM | OC1(c2ccc(-c3ccnc4[nH]cc(F)c34)cc2)CCCNCC1 (stereo not drawn)
gag-pol reverse transcriptase | enzyme activity, inhibitor | – | – | 33.9 µM | CCOC(=O)c1c(NCC(C)C)c2c([nH]c1=O)CCC2
SLC18A2 | transporter uptake, inhibitor | – | – | 3.72 µM | CN1CCN(CCCN2c3ccccc3Sc3ccc(Cl)cc32)CC1
CA1 | enzyme activity, inhibitor, absorbance | – | pH 7.4 | 12.6 µM | C[C@H]1c2cccc(O)c2C(=O)C2=C(O)[C@]3(O)C(=O)C(C(N)=O)=C(O)[C@@H](N(C)C)[C@@H]3[C@@H](O)[C@@H]21
SLC18A2 | transporter uptake, inhibitor, radiometric | – | cell membranes | 0.036 µM | O=C1CCc2ccc(OCCCCN3CCN(c4cccc(Cl)c4Cl)CC3)cc2N1
CA1 | enzyme activity, inhibitor, absorbance | – | pH 7.4 | 11.3 µM | COc1cc(C)c(/C=C/C(C)=C/C=C/C(C)=C/C(=O)O)c(C)c1C
Diamine oxidase [copper-containing] (AOC1, Homo sapiens, UniProt P19801) | enzyme activity, inhibitor | – | – | > 30 µM | NC/C(=C\F)COc1cccc(Cn2c(=S)[nH]c(=O)c3[nH]cnc32)c1
CA1 | enzyme activity, inhibitor, absorbance | – | pH 7.4 | 15 µM | CC[C@H]1OC(=O)[C@H](C)[C@@H](O[C@H]2C[C@@](C)(OC)[C@@H](O)[C@H](C)O2)[C@H](C)[C@@H](O[C@@H]2O[C@H](C)C[C@H](N(C)C)[C@H]2O)[C@](C)(O)C[C@@H](C)CN(C)[C@H](C)[C@@H](O)[C@]1(C)O
CA2 | enzyme activity, inhibitor, absorbance | – | – | 0.378 µM | OC1CCN(c2ccc(/C=N/NC(=S)Nc3ccc(Cl)cc3)cc2)CC1
gag-pol reverse transcriptase | enzyme activity, inhibitor | – | – | > 100 µM | CCCCCNc1c2c([nH]c(=O)c1C(=O)OCC)CCC2
CA2 | enzyme activity, inhibitor, absorbance | – | pH 7.4 | 28.4 µM | CC(C)(C(=O)O)c1ccc(C(O)CCCN2CCC(C(O)(c3ccccc3)c3ccccc3)CC2)cc1 (stereo not drawn)
gag-pol reverse transcriptase | enzyme activity, inhibitor | – | – | > 100 µM | CCCCCCNc1c2c([nH]c(=O)c1C(=O)OCC)CCC2
CYP2C19 | enzyme activity, inhibitor, fluorescence | – | pH 8 | 0.023 µM | CN(C)C(=O)c1cc2cnc(Nc3ccc(-c4ccc5c(=O)cc(N6CCOCC6)oc5c4)cc3)nc2n1C1CCCC1
Alpha-2A adrenergic receptor (ADRA2A, Homo sapiens, UniProt P08913) | cAMP, antagonist | – | – | 5.17 µM | CN1CCC(CNc2ccc3ncc(-c4cccc(OC(F)(F)F)c4)n3n2)CC1
cGMP-dependent 3',5'-cyclic phosphodiesterase (PDE2A, Homo sapiens, UniProt O00408) | enzyme activity | – | – | > 200 µM | Cn1cc2c(C(=O)O)ccc(NS(=O)(=O)c3ccc(OCC4CCC4)c(Cl)c3)c2n1
gag-pol reverse transcriptase | enzyme activity, inhibitor | – | – | > 100 µM | C=CCCCNc1c2c([nH]c(=O)c1C(=O)OCC)CCC2
SLC18A2 | transporter uptake, inhibitor | – | – | 8.5 µM | Clc1ccc2c(c1)C(N1CCNCC1)=Nc1ccccc1O2

target | assay | system | conditions | IC50 | Compound
LATS1 | enzyme activity, inhibitor, radiometric | – | – | 0.011 µM | OC1(c2ccc(-c3ccnc4[nH]cc(F)c34)cc2)CCNC1 (stereo not drawn)
CYP2C19 | enzyme activity, inhibitor | – | – | 10 µM | C=CCn1c(=O)c2cnc(Nc3ccc(N4CCN(C)CC4)cc3)nc2n1-c1ccc2c(n1)[C@@](O)(CC)CC2
SLC18A2 | transporter uptake, inhibitor, radiometric | – | cell membranes | 0.154 µM | O=C(CCCN1CC=C(n2c(=O)[nH]c3ccccc32)CC1)c1ccc(F)cc1
Transcriptional activator protein LasR (lasR, Pseudomonas aeruginosa, UniProt P25084) | reporter gene, antagonist | – | – | 1.1 µM | CCCCCCCCCC(=O)CC(=O)Nc1ccccc1
LATS1 | target engagement in cells, BRET | – | – | 2.21 µM | CC1CNCCC1(O)c1ccc(-c2ccnc3[nH]cc(F)c23)cc1 (stereo not drawn)
gag-pol reverse transcriptase | enzyme activity, inhibitor | – | – | > 100 µM | CCCCNc1c2c([nH]c(=O)c1C(=O)OCC)CCC2
SLC18A2 | transporter uptake, inhibitor, radiometric | – | cell membranes | 0.53 µM | COc1cc2c(cc1OC)[C@H]1C[C@@H](OC(=O)[C@@H](N)C(C)C)[C@H](CC(C)C)CN1CC2
LATS1 | target engagement in cells, BRET | – | – | 17.1 µM | OC1(c2ccc(-c3ccnc4[nH]cc(F)c34)cc2)CCNCC1
gag-pol reverse transcriptase | enzyme activity, inhibitor | – | – | 76.4 µM | CCCNc1c2c([nH]c(=O)c1C(=O)OCC)CCC2
LATS1 | target engagement in cells, BRET | – | – | 0.078 µM | Cc1cc(-c2ccnc3[nH]cc(F)c23)ccc1[C@@]1(O)[C@H](C)CNC[C@@H]1C
CA2 | enzyme activity, inhibitor, absorbance | – | pH 7.4 | 13.8 µM | COc1ccnc(C[S+]([O-])c2nc3ccc(OC(F)F)cc3[nH]2)c1OC (stereo not drawn)
SLC18A2 | transporter uptake, inhibitor, radiometric | – | cell membranes | 0.7 µM | Cc1ccc(C(=O)Nc2ccc(CN3CCN(C)CC3)c(C(F)(F)F)c2)cc1C#Cc1cnc2cccnn12
UGT1A4 | enzyme activity, inhibitor | human, liver microsomes | – | 2.23 µM | C[C@@H]1CC[C@@]2(OC1)O[C@H]1C[C@H]3[C@@H]4CC[C@H]5C[C@@H](O)CC[C@]5(C)[C@H]4CC(=O)[C@]3(C)[C@H]1[C@@H]2C
SLC18A2 | transporter uptake, inhibitor | – | – | 0.022 µM | COc1cc2c(N)nc(N3CCN(C(=O)OCC(C)(C)O)CC3)nc2c(OC)c1OC
CA1 | enzyme activity, inhibitor, absorbance | – | pH 7.4 | 12.8 µM | CC(C)[C@H](N)C(=O)OCCOCn1cnc2c(=O)[nH]c(N)nc21
UGT1A4 | enzyme activity, inhibitor | human, liver microsomes | – | 2.66 µM | C[C@H]1[C@H](C)CC[C@]2(C(=O)O)CC[C@]3(C)C(=CC[C@@H]4[C@@]5(C)C[C@@H](O)[C@H](O)C(C)(C)[C@@H]5CC[C@]43C)[C@H]12
LATS1 | enzyme activity, inhibitor, radiometric | – | – | 0.0088 µM | Fc1c[nH]c2nccc(-c3ccc(C4CCNCC4)cc3)c12
gag-pol reverse transcriptase | enzyme activity, inhibitor | – | – | > 100 µM | CCOC(=O)c1c(NCCCO)c2c([nH]c1=O)CCC2
ACKR3 | ligand displacement, BRET | – | – | 2 µM | CC(C)(C)NC(=O)C1CCN(Cc2cccc(/N=N/c3cccc(F)c3)c2)CC1
CA2 | enzyme activity, inhibitor, absorbance | – | pH 7.4 | 15 µM | Nc1ccc(S(=O)(=O)c2ccc(N)cc2)cc1
ACKR3 | ligand displacement, BRET | – | – | 0.0631 µM | CC(C)(C)NC(=O)C1CCN(Cc2cccc(NC(=O)c3ccc(F)cc3)c2)CC1
5-hydroxytryptamine receptor 3A (HTR3A, Homo sapiens, UniProt P46098) | ion current | – | – | 4.35 µM | NC(=O)c1nnn(Cc2cc(Cl)c(C(=O)c3ccc(Cl)cc3)c(Cl)c2)c1N
